Broadly, the IC50 is the concentration at which inhibition is half-maximal. Read a high IC50 as lower potency.

This is an account of results in ChEMBL document CHEMBL1125359, “omega-[(4,6-Diphenyl-2-pyridyl)oxy]alkanoic acid derivatives: a new family of potent and orally active LTB4 antagonists” (J Med Chem, 1992).

T1 sequence (Q15722 whole entry): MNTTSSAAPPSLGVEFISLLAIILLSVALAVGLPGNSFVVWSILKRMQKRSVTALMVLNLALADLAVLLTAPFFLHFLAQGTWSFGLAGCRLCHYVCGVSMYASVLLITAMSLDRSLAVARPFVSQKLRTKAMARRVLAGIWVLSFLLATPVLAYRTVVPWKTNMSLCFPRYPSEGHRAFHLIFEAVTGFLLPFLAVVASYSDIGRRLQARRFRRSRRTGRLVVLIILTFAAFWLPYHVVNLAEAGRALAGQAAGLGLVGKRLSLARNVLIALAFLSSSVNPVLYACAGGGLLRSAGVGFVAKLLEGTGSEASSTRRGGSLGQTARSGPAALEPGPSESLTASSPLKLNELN

The first experiment concerns the target T1, Leukotriene B4 receptor 1 (Homo sapiens, UniProt Q15722). The experiment can be described thus: Inhibition of [3H]LTB4 binding to Leukotriene B4 receptor of human polymorphonuclear leukocytes. In short, it runs like this:
(§1)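 PMNs from normal donors' peripheral blood, isolated by dextran T500 sedimentation, Ficoll-Hypaque centrifugation and hypotonic lysis. Cells incubated with 0.5 nM [3H]LTB4 (173 Ci/mmol) for 15 min at 0 °C across a range of compound concentrations. Percent inhibition of specific binding measured; IC50 derived graphically, mean of three replicates, mostly on one cell preparation.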
Compound `CC(CCCCOc1cc(-c2ccccc2)cc(-c2ccccc2Cl)n1)C(=O)O` (centres undefined) had a half-maximal inhibitory concentration (IC50) of 6 nM.

In a further experiment the target is T1, Leukotriene B4 receptor 1. The experiment can be described thus: Inhibition of [3H]-LTB4 binding to Leukotriene B4 receptor in the human polymorphonuclear leukocytes. In short, it runs like this: as §1
The compound `O=C(O)CCCCCCOc1cc(-c2ccccc2)cc(-c2ccccc2)n1` returned a half-maximal inhibitory concentration (IC50) of 15 nM.

Compound `CC(C)(CCCCCCOc1cc(-c2ccccc2)cc(-c2ccccc2)n1)C(=O)O` registered an IC50 of 60 nM.

On to `NC(=O)CCCCCOc1cc(-c2ccccc2)cc(-c2ccccc2)n1`, for which the IC50 was found to be 150 nM.

Take `CC(CCCCOc1cc(-c2ccc3c(c2)OCO3)cc(-c2ccccc2Cl)n1)C(=O)O` (centres undefined): the IC50 is 12 nM.

Regarding `CC(C)(CCCCOc1cc(-c2ccc(N)cc2)cc(-c2ccccc2)n1)C(=O)O`, the IC50 was 9.5 nM.

`O=C(O)CCCCOc1cc(-c2ccccc2)cc(-c2ccccc2)n1`: the IC50 was determined as 300 nM. This IC50 is about 32-fold higher than that of the compound before.

The compound `CC(CCCCOc1cc(-c2ccc3c(c2)OCO3)cc(-c2ccccc2)n1)C(=O)O` (centres undefined) returned an IC50 of 6.6 nM.

Regarding `O=C(O)CCCCCOc1cc(-c2ccccc2)cc(-c2ccccc2)n1`, the IC50 was 30 nM.

`CC(CCCCOc1cc(-c2ccccc2)cc(-c2ccccc2)n1)C(=O)O` (centres undefined) registered an IC50 of 30 nM.

For `O=C(O)CCCCCOc1cc(-c2ccc([N+](=O)[O-])cc2)cc(-c2ccccc2)n1`, the IC50 was 600 nM.

On to `O=C(O)CCCCCOc1cc(-c2ccc3c(c2)OCO3)cc(-c2ccccc2)n1`, for which the IC50 was determined as 6 nM. Compared with the last compound, the IC50 is about 100-fold lower.

`O=C(O)CCCCCOc1cc(-c2ccccc2)cc(-c2ccc(F)cc2)n1` registered a half-inhibitory concentration (IC50) of 30 nM.

In turn, `COC(=O)CCCCCOc1cc(-c2ccccc2)cc(-c2ccccc2)n1` had a half-inhibitory concentration (IC50) of 100 nM.

The compound `CC(C)(CCCCOc1cc(-c2ccccc2)cc(-c2ccccc2)n1)c1nnn[nH]1` yielded an IC50 of 20 nM.

In turn, `CC(CCCCOc1cc(-c2ccccc2)cc(-c2ccccc2F)n1)C(=O)O` (centres undefined) gave an IC50 of 18 nM. This IC50 and that of the compound before are within 1.5-fold of each other.

The target of another experiment is T1, Leukotriene B4 receptor 1. Briefly: Inhibition of LTB4-induced elastase release in human polymorphonuclear leukocytes. It is filed as functional, cell-based.
Compound `O=C(O)CCCCCCOc1cc(-c2ccccc2)cc(-c2ccccc2)n1` yielded a half-inhibitory concentration (IC50) of 2500 nM. This lies in the single-digit micromolar range.

For `CC(C)(CCCCCCOc1cc(-c2ccccc2)cc(-c2ccccc2)n1)C(=O)O`, the IC50 came out at 100 nM.

On to `CC(CCCCOc1cc(-c2ccc3c(c2)OCO3)cc(-c2ccccc2Cl)n1)C(=O)O` (centres undefined), for which the midpoint of inhibition, the IC50, lay at 12 nM.

`CC(C)(CCCCOc1cc(-c2ccc(N)cc2)cc(-c2ccccc2)n1)C(=O)O` showed a 50% inhibitory concentration (IC50) of 15 nM.

As for `O=C(O)CCCCOc1cc(-c2ccccc2)cc(-c2ccccc2)n1`, the IC50 worked out at 20000 nM.

`CC(CCCCOc1cc(-c2ccc3c(c2)OCO3)cc(-c2ccccc2)n1)C(=O)O` (centres undefined) returned a concentration for half-maximal inhibition (IC50) of 120 nM. This IC50 is about 170-fold lower than that of the compound before.

Turning to `O=C(O)CCCCCOc1cc(-c2ccccc2)cc(-c2ccccc2)n1`, the IC50 amounted to 2000 nM.

`CC(CCCCOc1cc(-c2ccccc2)cc(-c2ccccc2)n1)C(=O)O` (centres undefined) had a half-maximal inhibitory concentration (IC50) of 22 nM.

`O=C(O)CCCCCOc1cc(-c2ccc3c(c2)OCO3)cc(-c2ccccc2)n1` had an IC50 of 2000 nM.

Compound `O=C(O)CCCCCOc1cc(-c2ccccc2)cc(-c2ccc(F)cc2)n1` showed a half-inhibitory concentration (IC50) of over 10000 nM.

`COC(=O)CCCCCOc1cc(-c2ccccc2)cc(-c2ccccc2)n1`: it took 1000 nM to reach half-maximal inhibition (IC50).

Turning to `O=C(O)CCCCCOc1cc(-c2ccc(NC(=O)C(F)(F)F)cc2)cc(-c2ccccc2)n1`, the IC50 is over 10000 nM.

Regarding `CC(C)(CCCCOc1cc(-c2ccccc2)cc(-c2ccccc2)n1)c1nnn[nH]1`, it took 8 nM to reach half-maximal inhibition (IC50).

Compound `CC(CCCCOc1cc(-c2ccccc2)cc(-c2ccccc2Cl)n1)C(=O)O` (centres undefined) yielded an IC50 of 40 nM.

`O=C(O)CCCCCOc1cc(-c2ccccc2Cl)cc(-c2ccccc2)n1` displayed an IC50 of over 10000 nM.

Regarding `CC(CCCCOc1cc(-c2ccccc2)cc(-c2ccccc2F)n1)C(=O)O` (centres undefined), the 50% inhibitory concentration (IC50) was 70 nM.

The compound `COc1ccc(/C=C/CCCCOc2ccc(C(=O)c3cccc(C(=O)O)c3)cc2CCC(=O)O)cc1` came in with a half-inhibitory concentration (IC50) of 1000 nM.

In another experiment the target is Leukotriene B4 receptor 1 (Cavia porcellus). The experiment can be described thus: Inhibition of [3H]LTB4 binding to Leukotriene B4 receptor in the guinea pig spleen membranes.
Compound `COc1ccc(/C=C/CCCCOc2ccc(C(=O)c3cccc(C(=O)O)c3)cc2CCC(=O)O)cc1` showed an IC50 of 2 nM. That is a single-digit nanomolar value.
